The results in this text go back to ChEMBL document CHEMBL3244368, “[3-(1,4-Cyclohexadienyl)-L-alanine,8-lysine]vasopressin: synthesis and some pharmacological properties” (J Med Chem, 1979).

SMILES strings stand for the structures. Starred links: 1 amine or outer side, 2 acyl side, 3 side chain; linkers in the order of their positions; H or OH if unused. Non-standard residues stand in square brackets, D forms with d. Residues, ends and D or L forms follow the SMILES beside them. *: point of attachment. X1 = O=C([C@H](CC1=CCC=CC1)N[*:1])[*:2]; Tos = Cc1ccc(S(=O)(=O)*)cc1; Cbz = O=C(OCc1ccccc1)*; Bn = c1ccc(C*)cc1

Series [1] is described as follows: Stability of the compound in 0.2 M potassium phosphate buffer at pH 7.7 assessed as hydrolysis by measuring Gly level in presence of papain and aminopeptidase M. Format: ADME. An outline of the steps: (§1)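 Papain digest in 0.5 M ammonium acetate, pH 5.3, with 0.15% mercaptoethanol, substrate:enzyme 20:1, 6 h at 37 °C. Acidified, clarified and lyophilized, then aminopeptidase M digest in 0.2 M potassium phosphate, pH 7.7, substrate:enzyme 1:1.5, 3 h at 37 °C. Amino acid analysis.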

Series [2] is described as follows: Stability of the compound in 0.2 M potassium phosphate buffer at pH 7.7 assessed as hydrolysis by measuring Asn/Gln level in presence of papain and aminopeptidase M. Format: ADME. In short, it runs like this:
as §1

A short description of series [3]: Stability of the compound in 0.2 M potassium phosphate buffer at pH 7.7 assessed as hydrolysis by measuring Gly level in presence of alpha-amylase preparation. In kind it is ADME.
A short description of series [4]: Stability of the compound in 0.2 M potassium phosphate buffer at pH 7.7 assessed as hydrolysis by measuring Ile/Phe + DiHPe level in presence of alpha-amylase preparation. Format: ADME.
Series [5] in a line: Stability of the compound in 0.2 M potassium phosphate buffer at pH 7.7 assessed as hydrolysis by measuring Ile/Phe + DiHPe level in presence of alpha-amylase preparation and aminopeptidase M. Format: ADME.
Series [6] in a line: Stability of the compound in 0.2 M potassium phosphate buffer at pH 7.7 assessed as hydrolysis by measuring Asn/Gln level in presence of alpha-amylase preparation. Format: ADME.
Series [7] can be described thus: Stability of the compound in 0.2 M potassium phosphate buffer at pH 7.7 assessed as hydrolysis by measuring Leu/Lys level in presence of papain and aminopeptidase M. Format: ADME. In short, it runs like this:
as §1

Series [8] in a line: Stability of the compound in […] potassium phosphate buffer at […] assessed as hydrolysis by measuring Ile/Phe + DiHPe level in presence of alpha-amylase preparation and cyclohexadiene. Format: ADME. In short, it runs like this: (§2)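 Aspergillus oryzae α-amylase preparation, 1 mg per 0.9 µmol peptide, in potassium phosphate buffer pH 7, with 1,4-cyclohexadiene (10 µL) and toluene, under N2, 37 °C, 17 h. Adjusted to pH 2.2 for amino acid analysis. Phe from a control of constituent amino acids plus enzyme subtracted to give Phe in residue 3.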

The nature of series [9]: Stability of the compound in […] assessed as hydrolysis by measuring Leu/Lys level in presence of alpha-amylase preparation and cyclohexadiene. In kind it is ADME. To be noted: buffer. In short, it runs like this: as §2
Series [10] in a line: Stability of the compound in 0.2 M potassium phosphate buffer at […] assessed as hydrolysis by measuring Gly level in presence of alpha-amylase preparation and cyclohexadiene. Format: ADME. An outline of the steps:
as §2

A short description of series [11]: Stability of the compound in 0.2 M potassium phosphate buffer at pH 7.7 assessed as hydrolysis by measuring Asn/Gln level in presence of pronase and aminopeptidase M. Format: ADME. In short, it runs like this:
(§3)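 Pronase digest in 0.2 M potassium phosphate, pH 7.7, substrate:enzyme 5:1, 37 °C, enzyme split over 18 h + 4 h. Digest acidified, clarified and lyophilized, then treated with aminopeptidase M (0.2 M potassium phosphate, pH 7.7, substrate:enzyme 1:1.5, 3 h, 37 °C). Amino acid analysis.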

A short description of series [12]: Stability of the compound in 0.2 M potassium phosphate buffer at pH 7.7 assessed as hydrolysis by measuring Asn/Gln level in presence of pronase. Format: ADME. An outline of the steps:
(§4)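 Pronase digest in 0.2 M potassium phosphate buffer, pH 7.7, substrate:enzyme 5:1. Half the enzyme added at start and half after 18 h at 37 °C, then incubated 4 h more. Released amino acids quantified by amino acid analysis.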

Series [13] can be described thus: Stability of the compound in […] assessed as hydrolysis by measuring Asn/Gln level in presence of alpha-amylase preparation and cyclohexadiene. In kind it is ADME. To be noted: buffer. In short, it runs like this:
as §2

A short description of series [14]: Stability of the compound in 0.2 M potassium phosphate buffer at pH 7.7 assessed as hydrolysis by measuring Tyr level in presence of alpha-amylase preparation and aminopeptidase M. Format: ADME.
A short description of series [15]: Stability of the compound in 0.2 M potassium phosphate buffer at pH 7.7 assessed as hydrolysis by measuring Leu/Lys level in presence of pronase. In kind it is ADME. In short, it runs like this: as §4
Series [16] is described as follows: Stability of the compound in 0.2 M potassium phosphate buffer at pH 7.7 assessed as hydrolysis by measuring Gly level in presence of pronase and aminopeptidase M. In kind it is ADME. An outline of the steps: as §3
The nature of series [17]: Stability of the compound in 0.2 M potassium phosphate buffer at pH 7.7 assessed as hydrolysis by measuring Gly level in presence of pronase. Format: ADME. An outline of the steps:
as §4

Series [18] in a line: Stability of the compound in 0.2 M potassium phosphate buffer at pH 7.7 assessed as hydrolysis by measuring Leu/Lys level in presence of alpha-amylase preparation and aminopeptidase M. In kind it is ADME.
The nature of series [19]: Stability of the compound in 0.2 M potassium phosphate buffer at pH 7.7 assessed as hydrolysis by measuring Tyr level in presence of alpha-amylase preparation. Format: ADME.
The nature of series [20]: Stability of the compound in 0.2 M potassium phosphate buffer at pH 7.7 assessed as hydrolysis by measuring Ile/Phe + DiHPe level in presence of pronase and aminopeptidase M. In kind it is ADME. In short, it runs like this: as §3
The nature of series [21]: Stability of the compound in 0.2 M potassium phosphate buffer at pH 7.7 assessed as hydrolysis by measuring Ile/Phe + DiHPe level in presence of papain and aminopeptidase M. In kind it is ADME. An outline of the steps: as §1
The nature of series [22]: Stability of the compound in 0.2 M potassium phosphate buffer at pH 7.7 assessed as hydrolysis by measuring Leu/Lys level in presence of alpha-amylase preparation. In kind it is ADME.
Series [23] in a line: Stability of the compound in 0.2 M potassium phosphate buffer at pH 7.7 assessed as hydrolysis by measuring Gly level in presence of alpha-amylase preparation and aminopeptidase M. Format: ADME.
A short description of series [24]: Stability of the compound in 0.2 M potassium phosphate buffer at […] assessed as hydrolysis by measuring Tyr level in presence of alpha-amylase preparation and cyclohexadiene. In kind it is ADME. An outline of the steps:
as §2

Series [25] in a line: Stability of the compound in 0.2 M potassium phosphate buffer at pH 7.7 assessed as hydrolysis by measuring Asn/Gln level in presence of alpha-amylase preparation and aminopeptidase M. In kind it is ADME.
The nature of series [26]: Stability of the compound in 0.2 M potassium phosphate buffer at pH 7.7 assessed as hydrolysis by measuring Ile/Phe + DiHPe level in presence of pronase. In kind it is ADME. An outline of the steps:
as §4

The nature of series [27]: Stability of the compound in 0.2 M potassium phosphate buffer at pH 7.7 assessed as hydrolysis by measuring Leu/Lys level in presence of pronase and aminopeptidase M. In kind it is ADME. In short, it runs like this:
as §3

The nature of series [28]: Stability of the compound in 0.2 M potassium phosphate buffer at pH 7.7 assessed as hydrolysis by measuring Tyr level in presence of papain and aminopeptidase M. Format: ADME. In short, it runs like this: as §1
Series [29] can be described thus: Stability of the compound in potassium phosphate buffer at pH 7 assessed as hydrolysis by measuring Phe level in presence of alpha-amylase preparation and cyclohexadiene.
A short description of series [30]: Stability of the compound in potassium phosphate buffer at pH 7 assessed as hydrolysis by measuring Phe level in presence of alpha-amylase preparation.
The nature of series [31]: Stability of the compound in potassium phosphate buffer at pH 7 assessed as hydrolysis by measuring DiHPe level in presence of alpha-amylase preparation and cyclohexadiene.
Series [32] in a line: Stability of the compound in potassium phosphate buffer at pH 7 assessed as hydrolysis by measuring DiHPe level in presence of alpha-amylase preparation.
A short description of series [33]: Stability of the compound in 0.2 M potassium phosphate buffer at pH 7.7 assessed as hydrolysis by measuring Tyr level in presence of pronase. In kind it is ADME. In short, it runs like this: as §4

For the compound `CC[C@H](C)[C@H](NC(=O)[C@H](Cc1ccc(O)cc1)NC(=O)[C@@H](N)CS(=O)(=O)O)C(=O)N[C@@H](CCC(N)=O)C(=O)N[C@@H](CC(N)=O)C(=O)N[C@@H](CS(=O)(=O)O)C(=O)N1CCC[C@H]1C(=O)N[C@@H](CC(C)C)C(=O)NCC(N)=O`, the Drug degradation in [1] is 13 mol%; in [2], 14 mol%; in [3], 50 mol%; in series [4] it was 75 mol%; in [5], 82 mol%; in [6], 72 mol%. Besides, the Drug degradation stood at 14 mol% in series [7]; 51 mol% in series [8]; 57 mol% in series [9]; 38 mol% in [10]; 124 mol% in [11]; 86 mol% in [12]. The Drug degradation stood at 86 mol% in series [13]; 35 mol% in [14]; 46 mol% in series [15]; 54 mol% in series [16]; 44 mol% in [17]; 85 mol% in series [18]. In addition, the Drug degradation in series [19] is reported as 26 mol%; in series [20] it was 65 mol%; in series [21] it was 13 mol%; in series [22], 72 mol%; in series [23], 60 mol%; in series [24], 23 mol%. The Drug degradation in series [25] was determined as 90 mol%; in series [26], 38 mol%; in [27] it was 65 mol%; in series [28], 30 mol%.

In the case of `Cc1ccc(S(=O)(=O)NCCCC[C@H](NC(=O)[C@@H]2CCCN2C(=O)[C@H](CSCc2ccccc2)NC(=O)[C@H](CC(N)=O)NC(=O)[C@H](CCC(N)=O)NC(=O)[C@H](CC2=CCC=CC2)NC(=O)[C@H](Cc2ccc(OCc3ccccc3)cc2)NC(=O)[C@H](CSCc2ccccc2)NC(=O)OCc2ccccc2)C(=O)NCC(N)=O)cc1` (Cbz-C(Bn)Y(Bn)[X1]QNC(Bn)PK(Tos)G-NH2), the Drug degradation is 4.4 mol% in [29]; 18 mol% in series [3]; 67 mol% in series [6]; 3.9 mol% in series [30]; 52.4 mol% in [31]; 77 mol% in series [19]. In addition, the Drug degradation amounted to 57.6 mol% in [32] and 73 mol% in series [24].

On to `CC[C@H](C)[C@@H]1NC(=O)[C@H](Cc2ccc(O)cc2)NC(=O)[C@@H](N)CSSC[C@@H](C(=O)N2CCC[C@H]2C(=O)N[C@@H](CC(C)C)C(=O)NCC(N)=O)NC(=O)[C@H](CC(N)=O)NC(=O)[C@H](CCC(N)=O)NC1=O` [OXYTOCIN], for which the Drug degradation amounted to 70 mol% in series [33]; 63 mol% in [3]; 72 mol% in series [4]; 110 mol% in series [6]; 76 mol% in series [12]; 60 mol% in series [15]. Further, the Drug degradation in [17] is given as 36 mol%; in [19], 63 mol%; in series [22], 77 mol%; in [26] it was 54 mol%.
